TCR CD3 inh – inhibitors of human TCR-CD3 interaction, primary screen, biochemical, fluorescence, TAMRA-labeled TCR probe | T-cell receptor (TCR) | inhibition, % at 9.4 µM | 360,000 compounds, 0.37% hits; in the data active = inhibition above about 19%;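 also: recombinant mutant TCR 2C K166C tagged with TAMRA read by polarization; 0% = receptor in buffer alone and 100% = receptor with positive control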
ABHD4 inh – ABHD4 inhibitors, primary screen, biochemical, fluorescence polarization, mouse; 370,000 compounds, 0.54% hits; inhibition, % at 8.92 µM; purified mABHD4, FP-Rh probe fluorescence polarization;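 active = inhibition exceeding the mean over every tested compound plus 3 SD, cut at about 30% in these data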;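 also: 0% = plate median of compound wells and 100% = S159A mutant with DMSO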
Target sequence (Q8VD66 whole entry, looked up): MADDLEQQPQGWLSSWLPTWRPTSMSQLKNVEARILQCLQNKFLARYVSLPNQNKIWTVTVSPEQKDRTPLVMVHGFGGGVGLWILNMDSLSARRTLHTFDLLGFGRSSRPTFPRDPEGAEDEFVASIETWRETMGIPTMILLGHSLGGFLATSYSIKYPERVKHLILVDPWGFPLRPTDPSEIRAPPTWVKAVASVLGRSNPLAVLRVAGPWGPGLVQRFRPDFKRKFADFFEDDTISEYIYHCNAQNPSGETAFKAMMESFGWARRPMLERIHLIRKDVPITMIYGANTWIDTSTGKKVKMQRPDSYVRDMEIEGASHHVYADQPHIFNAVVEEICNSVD
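Assay system: mouse ABHD4 enzyme, wild type / Also added: fluorescent activity-based probe FP-Rh / Doses: single nominal dose of 8.92 µM, 0.89% DMSO final / Timing: 45 min compound pre-incubation plus 60 min probe step, 25 °C / Signal: FP readout, ex 525 nm / em 598 nm / Control set: S159A mutant/DMSO as 100%, compound-well median as 0%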
LEDGF integ inh – blockers of LEDGF/p75-dependent integrase strand transfer – biochemical, TR-FRET, high throughput, primary screen; 370,000 compounds, 0.64% hits; HIV-1 integrase (with human LEDGF/p75); AID 743269, 2014; TR-FRET IN-LEDGF/p75 DNA integration, Eu/Cy5; inhibition, % at 3.7 µM;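 active = inhibition above the screen-wide mean plus 3 SD, cut at about 13% in these data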;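 also: signal is the Cy5 over europium emission ratio at 671 and 618 nm; 0% = plate median of compound wells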
TDP2 inh – human TDP2 enzyme inhibitors, primary screen, biochemical, epi absorbance, recombinant enzyme; AID 720702, 2013; Tyrosyl-DNA phosphodiesterase 2 (Homo sapiens), O95551; 370,000 compounds, 0.34% hits; T5PNP hydrolysis, p-nitrophenol absorbance 415 nm; inhibition, % at 12.8 µM;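 active = inhibition above the mean of all tested compounds plus 3 SD, set per campaign, cut at about 25% in these data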;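 also: 0% = DMSO with enzyme and 100% = buffer with substrate but no TDP2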
Target sequence (O95551 whole entry, looked up): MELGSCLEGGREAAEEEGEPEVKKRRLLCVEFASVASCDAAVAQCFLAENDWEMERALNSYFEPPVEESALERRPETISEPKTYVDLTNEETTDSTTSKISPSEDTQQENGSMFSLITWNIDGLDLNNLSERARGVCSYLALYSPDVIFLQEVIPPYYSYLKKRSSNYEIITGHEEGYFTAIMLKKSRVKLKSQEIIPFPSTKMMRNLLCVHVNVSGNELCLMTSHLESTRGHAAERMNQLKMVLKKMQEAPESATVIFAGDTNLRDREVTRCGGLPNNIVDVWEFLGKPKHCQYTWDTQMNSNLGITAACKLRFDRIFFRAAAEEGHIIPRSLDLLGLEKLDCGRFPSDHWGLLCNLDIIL
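Assay system: Recombinant human TDP2 | Quantity: 120 nM TDP2 per well | Incubation: 2 h at 37 °C | Signal: Epi absorbance | Evaluation: Percent inhibition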
SIAE inh – human SIAE inhibitors, primary screen, biochemical, fluorescence polarization, FP-Rh probe, 1536-well HTS; Sialate O-acetylesterase (Homo sapiens), Q9HAT2; SIAE FP-Rh probe binding; inhibition, % at 9.66 µM; 370,000 compounds, 0.69% hits; AID 1053197, 2014;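 active = inhibition above a cutoff: mean of compounds within the control limits plus 3 SD of those, cut at about 17% in these data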;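 also: 0% = plate median of compound wells and 100% = probe without SIAE protein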
HTRA1 inh – HTRA1 serine protease inhibitors, primary screen, biochemical, fluorescence polarization, HTS. recombinant HTRA1, FP-rhodamine activity-based probe. inhibition, % at 5.96 µM. 340,000 compounds, 0.5% hits. AID 504803, 2011; in the data active = inhibition above about 36%;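 also: 0% = enzyme with DMSO and 100% = wells lacking enzyme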
IN multimer act – HIV-1 IN multimer formation enhancers, counter-screen for LEDGF/p75 integration inhibitor project, biochemical, TR-FRET; shares compounds with LEDGF integ inh; TR-FRET HIV-1 integrase multimerization; AID 1053131, 2014; activation, % at 7.7 µM; 2,000 compounds, 17% hits; in the data active = activation above about 8.9%
TRFRET interf – TR-FRET optical interference artefacts, confirmation, artefact control for LEDGF/p75-dependent integration inhibitor project, biochemical, HIV-1 IN multimerization; 2,000 tested, under 10 active; shares compounds with LEDGF integ inh; TR-FRET optical interference counterscreen; AID 1053135, 2014; inhibition, % at 7.7 µM;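 active = inhibition above the mean over all tested compounds plus 3 SD, which no compound reached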;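 also: 0% = integrase with antibodies and DMSO and 100% = antibodies without integrase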
IN-LEDGF confirm – inhibitors of HIV-1 IN-LEDGF/p75 DNA integration, confirmation, biochemical, TR-FRET; TR-FRET LEDGF/p75-dependent HIV-1 integration; AID 1053136, 2014; 2,000 compounds, 36% hits; inhibition, % at 3.7 µM; shares compounds with LEDGF integ inh; in the data active = inhibition above about 14%
* hit, by the source's call; nt = no result shown. An excerpt weighted towards active compounds, which were near 2.2% of everything screened.

SMILES	TCR CD3 inh	ABHD4 inh	LEDGF integ inh	TDP2 inh	SIAE inh	HTRA1 inh	IN multimer act	TRFRET interf	IN-LEDGF confirm
Nn1c(COc2cccc(Br)c2)nnc1SCC(=O)NCC1CCCO1 (configuration not stated)	6.4	3.4	-4.3	5.3	2.6	-7.4	nt	nt	nt
CCC(=O)Nc1ccc2c(c1)C(=O)N(C)[C@@H]1CC[C@@H](CC(=O)OC)O[C@H]1CO2	nt	4.1	-2.2	-9.9	-8.9	nt	nt	nt	nt
CCOC(=O)c1c(C)n(-c2ccc(C)cc2)c2c(CC(C)=O)c(Br)c(OC)c(O)c12	3.2	5.0	2.4	-4.3	-2.2	-4.8	nt	nt	nt
O=C(Nc1nc(-c2ccco2)c(-c2ccco2)s1)C1CC(=O)N(c2ccc3c(c2)OCCO3)C1 (configuration not stated)	7.9	-0.9	18.5*	0.0	8.6	10.8	12.8*	-64.4	41.5*
C[C@H]1CNC(=O)c2c(C(=O)N3CCN(c4ccccc4)CC3)ncn21	-1.1	3.5	-1.7	2.7	0.7	nt	nt	nt	nt
O=C(c1cc(-c2cccc(O)c2)on1)N1CCCCCC1	0.7	-2.9	46.9*	6.9	14.4	-1.1	-0.3	1.4	-2.7
Nc1c(Br)cc2c(c1Br)C(O)c1ccccc1-2 (configuration not stated)	5.3	9.1	25.9*	0.1	1.1	2.2	5.0	-25.3	-0.5
CCC1CCCCN1C(=O)c1ccc2nc(Cc3ccc(OC)cc3)oc2c1 (configuration not stated)	-1.1	12.9	-2.5	12.4	-3.9	-4.7	nt	nt	nt
CC(C)Cn1c(N)c(C(=O)COC(=O)C2Cc3ccccc3CN2S(C)(=O)=O)c(=O)n(C)c1=O (configuration not stated)	-2.3	-1.1	-2.4	3.3	-9.5	-9.6	nt	nt	nt
O=C1CCCC2=C1C(c1ccco1)Nc1ccc3ccccc3c12 (configuration not stated)	10.9	25.1	33.3*	-9.7	3.8	14.7	3.7	-18.7	52.7*
COC(=O)c1cc(NS(=O)(=O)c2ccc(N3CCOCC3)c(N)c2)cc(C(=O)OC)c1	-2.9	19.4	14.4*	0.3	3.4	2.4	0.3	-1.5	-5.9
COc1cccc(C2NC(=S)N(Cc3ccccc3)C(C)=C2C(C)=O)c1 (configuration not stated)	1.9	0.1	-4.1	-0.7	-1.3	nt	nt	nt	nt
N#Cc1nc(-c2ccc(F)cc2)oc1NCc1ccccc1	-7.8	-10.2	14.9*	-1.4	-0.8	-11.7	-2.1	7.8	-1.7
CC(=O)Nc1cc2c(cc1[N+](=O)[O-])-c1ccccc1C2=NO	0.8	1.9	14.8*	3.7	-11.2	-6.0	-0.3	1.3	1.5
c1ccc(-c2noc(CN3CCN(C(c4ccccc4)c4ccccc4)CC3)n2)cc1	8.0	-5.3	15.2*	11.7	-0.2	1.8	0.3	-1.5	-1.0
CCOC(=O)[C@@H]1c2[nH]c3ccccc3c2C[C@@]2(C(=O)OC)C=CCN12	nt	-2.0	-1.9	-5.8	-0.7	nt	nt	nt	nt
O=C(N1CCCCCC1)N1CCN(C(=O)N2CCOCC2)CC1	-0.9	-5.5	30.7*	5.7	-2.0	-4.7	-0.2	0.8	0.0
O=C(O)C(C(=O)/C=C/c1ccco1)=C1SCCS1	10.2	7.0	17.5*	-5.0	8.7	4.6	0.9	-4.6	32.5*
[O-][n+]1cccc2cccc(O)c21	-3.1	13.3	-4.0	4.7	5.9	-1.0	nt	nt	nt
CCC1=NN2C(=N)/C(=C\c3ccc(SCc4ccco4)o3)C(=O)N=C2S1	-30.7	-105.1	50.1*	6.0	-54.9	-95.3	5.0	-25.2	26.8*
Fc1ccc(CNC(=S)Nc2cccc(Cl)c2)cc1	nt	-10.9	15.4*	-0.7	8.2	-20.1	-0.8	4.2	-0.9
COc1ccc(OC)c(CNS(=O)(=O)c2ccccc2Br)c1	-8.5	1.7	-5.1	3.5	-3.2	nt	nt	nt	nt
Cc1ccc(C(=O)Nc2ccc3c4c(cccc24)CC3)cc1[N+](=O)[O-]	-3.1	2.9	-0.4	6.3	2.0	-6.4	nt	nt	nt
Cc1nn(-c2ccccc2)c2c1C(c1cccs1)C(C#N)=C(N)O2 (configuration not stated)	nt	nt	nt	nt	nt	9.4	nt	nt	nt
CCC(=O)NCCn1c(C)cc2ccccc21	nt	nt	nt	nt	nt	7.8	nt	nt	nt
SMILES	TCR CD3 inh	ABHD4 inh	LEDGF integ inh	TDP2 inh	SIAE inh	HTRA1 inh	IN multimer act	TRFRET interf	IN-LEDGF confirm
CCOC(=O)CCCCC(=O)c1[nH]c(=O)[nH]c1CSc1nc(C)cc(=O)[nH]1	2.5	-0.9	34.7*	-11.2	2.0	6.6	4.5	-15.8	49.3*
COc1cc(S(=O)(=O)N2CCN(C(=O)c3ccco3)CC2)c(OC)cc1C	-0.6	0.1	2.3	-9.1	0.3	1.2	nt	nt	nt
CCOC(=O)C1Nc2ccc(C)cc2C2C=CCC12 (configuration not stated)	-0.3	22.3	4.3	9.1	9.2	34.5	nt	nt	nt
Cc1cc(=O)oc2cc3c(cc12)OCCO3	-3.2	4.4	28.6*	2.1	12.1	3.8	-3.5	12.6	-0.1
O=C(CCCN1C(=O)/C(=C/c2ccco2)SC1=S)Nc1cccc(C(=O)O)c1	5.9	28.9	46.1*	20.2	-3.6	14.2	3.4	-17.1	25.7*
CCOC(=O)C1=C(C)N(c2ccc(C)cc2)C(=O)/C1=C\c1cccs1	0.4	5.9	58.3*	-12.1	1.9	-1.5	1.7	-8.8	7.1
Cn1c(=O)c2c(nc(SCc3ccc(C(=O)O)cc3)n2C)n(C)c1=O	-6.2	-17.2	14.1*	-6.3	0.7	1.4	-2.6	13.0	7.9
CSC1=N/C(=C\c2ccc(C)o2)C(=O)S1	6.5	6.5	14.0*	-13.7	-1.8	5.7	0.9	-4.7	5.6
COC(=O)[C@]12C[C@H](CC(=O)N3CCCC3)C(=O)N(CCC3=CCCCC3)C1=C[C@H](COCc1ccccc1)O[C@@H]2C	-1.9	-0.4	-2.8	-4.3	-3.2	nt	nt	nt	nt
CCC(CC)C(=O)N(C)c1c(C)nc2c(OCc3ccc(F)c(F)c3)cccn12	0.3	-6.1	21.1*	1.6	1.9	nt	1.4	-4.7	3.4
